miR-122 sensor: blocks miR-122 activity in Huh7 sensor cells | 340,000 compounds, 0.3% hits | AID 602342 | Huh7 miR-122 Renilla luciferase sensor, 48 h; neutral wells = 0, positive control = 100 | activation (reporter increase), % at 12.5 µM;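 active means mean replicate activation score at least 90 and every replicate individually at or above 90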;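 further: higher luciferase means less miR-122 activity so hits act as miR-122 inhibitors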
CFTR F508del cor: correctors of CFTR F508del function in bronchial epithelial cells; CFBE cells, YFP halide quenching; stimulated with forskolin plus potentiator P3; % fluorescence drop versus neutral controls; activity (quench increase), % at 7.58 µM; 350,000 compounds, 0.36% hits; AID 720511;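 active means mean added fluorescence quench of at least 8% versus neutral control, with both replicates also reaching 8%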;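 further: cells transiently co-express mutant CFTR-F508del with the halide-sensitive YFP; corrector assay measuring rescue of mutant channel to the surface after 24 h compound exposure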
INS-1E GSIS act: GLuc luminescence reporter in INS-1E cells, primary screen for activators of glucose-dependent secretion of insulin | INS-1E GLuc reporter insulin secretion, 2-3 h | activation, % at 16.6 µM | 370,000 compounds, 0.61% hits;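 active means lowest replicate activation of at least 40%, so every replicate reaches that level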;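 further: 0% = median of neutral control wells and 100% = median of IBMX positive control wells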
HIV Env fusion: HIV envelope-mediated fusion inhibition; AID 651610; inhibition, % at 12.3 µM; HeLa-JRFL Env/CEM21 cell fusion, luciferase; 360,000 compounds, 1.1% hits;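 active means mean replicate inhibition score of at least 50 and every replicate individually at or above 50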;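 further: 0% = plate neutral controls and 100% = maraviroc near 300 nM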
rRNA inh HTS: inhibitors of bacterial rRNA selective over humanized ribosomes. GFP signal change (wild-type ribosome), % (test concentration not listed). 350,000 compounds, 1.6% hits. E. coli WT GFP vs humanized-ribosome RFP mutants, fluorescence, 24 h; active compounds read low; DMSO median 0, no signal -100. AID 720706;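 active means significant combined selectivity score with lowered wild-type GFP, culture density cut under 30%, mutant RFP and density less affected; inactive means any of these conditions unmet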
Cneo AK release: Cryptococcus neoformans lysis via adenylate kinase release; C. neoformans lysis, adenylate kinase release luminescence, 4 h; normalised: neutral wells 0, clomiphene wells 100; lysis activity, % at 15 µM; 360,000 compounds, 0.2% hits;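 active means mean lysis activity across replicates of at least 80%, whatever share of replicates individually reach that level; inactive means mean lysis activity below 80%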
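Material – log-phase Cryptococcus neoformans yeast cells · Input – 5 × 10^6 yeast cells/mL · Medium – fresh YPD growth medium · Doses – single compound concentration per well · Timing – static 4 h at 37 °C with compound, 1 h detection · Detection – adenylate kinase release luminescence · Read-out – signal increase indicating cell lysis · Control set – Clomiphene as positive lysis control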
An asterisk follows results filed as active; i = inactive; nt = no result given; [ ] = another dose, or the depositor's remark. Rows were chosen to be rich in hits. Some 3.1% of all compounds tested hit in one or more screens of this group.

SMILES	miR-122 sensor	CFTR F508del cor	INS-1E GSIS act	HIV Env fusion	rRNA inh HTS	Cneo AK release
C[C@H]1CN([C@@H](C)CO)C(=O)Cc2cc(NC(=O)Nc3ccc4c(c3)OCO4)ccc2O[C@H]1CN(C)Cc1ccc(Cl)c(Cl)c1	-9[16.7 µM]	4	-15	41[16.7 µM]	-2	-1
CN(C)CCCN1c2ccccc2Sc2ccccc21	-5	11*	nt	21	nt	4
N#CC1=C(N)Oc2c(ccc3cccnc23)C1c1ccccc1 (stereo not given)	-64	17*	16	13	-1	-1
Cc1cc(C(=O)Nc2cccc3c2O[C@@H](CN(C)Cc2ccncc2)[C@H](C)CN([C@H](C)CO)C3=O)n(C)n1	1[16.7 µM]	0	4	nt	3	0
COCC(=O)N1[C@H](CO)[C@@H](c2ccc(-c3cccc(F)c3)cc2)C12CN(C(=O)C1CC1)C2	nt	2	-15	nt	-3	nt
O=C(Oc1cccc(OC(=O)c2ccco2)c1)c1ccco1	-3	-3	1	-3	-23*	0
C[C@@H]1CCCCO[C@@H](CN(C)C(=O)Nc2ccc(C(F)(F)F)cc2)[C@H](C)CN([C@@H](C)CO)C(=O)c2cc(NS(=O)(=O)c3ccc(F)cc3)ccc2O1	-10[16.7 µM]	1	11	-39[16.7 µM]	1	-4
O=C(CCCCn1c(=O)[nH]c2ccccc2c1=O)N1CCN(c2cccc(C(F)(F)F)c2)CC1	12	nt	nt	83*	nt	1
O=C1NC(CCc2ccccc2)C(=O)N1CCOc1ccccc1 (stereo not given)	nt	3	5	-5	-27*	nt
CC(C)(C)N(Cc1ccccc1)C(=O)c1cc2ccccc2o1	31	10.0*	23	19	11	-1
Cc1cccc(Nc2nnc(SC/C(O)=C(\C#N)c3nc4ccccc4[nH]3)s2)c1C	3	nt	-24	-60	nt	-3
CNC(=O)C(=O)NCC1OCCCN1S(=O)(=O)c1ccc(F)cc1C (stereo not given)	-3	3	44*	-3	10	-3
O=C(c1cccc(S(=O)(=O)N2CCN(c3ccc(F)cc3)CC2)c1)N1CCCC(C(F)(F)F)C1 (stereo not given)	nt	10.0*	-72	nt	1	2
C[C@H](CO)N1C[C@H](C)[C@@H](CN(C)Cc2ccc(-c3ccccc3)cc2)Oc2c(NC(=O)C3CC3)cccc2C1=O	7[16.7 µM]	5	-4	nt	-1	22
O=C(N/N=C/c1ccccn1)c1cc(-c2ccc(Br)s2)[nH]n1	nt	0	6	-1	4	-2
C[C@@H]1CCCCO[C@@H](CN(C)Cc2ccc(Cl)c(Cl)c2)[C@H](C)CN([C@H](C)CO)C(=O)c2cc(NS(=O)(=O)c3ccccc3)ccc2O1	-13[16.7 µM]	0	-29	38[16.7 µM]	0	3
CC1(c2ccccc2)NC(=O)N(CC(=O)Nc2nc(-c3ccccn3)cs2)C1=O (stereo not given)	nt	7	3	-4	-30	6
O=C(C1CC1)N1CC[C@@H]2[C@@H](CO)Nc3ccc(Br)cc3[C@@H]21	-5[16.7 µM]	1	-3	nt	-1	-1
C[C@H]1CCCCO[C@@H](CN(C)C(=O)Nc2ccc(C(F)(F)F)cc2)[C@@H](C)CN([C@@H](C)CO)C(=O)c2cc(NS(=O)(=O)c3ccccc3)ccc2O1	19[16.7 µM]	-5	19	64*[16.7 µM]	4	2
O=C(NCCc1c[nH]c2ccccc12)C(=O)NCC1OCCCN1S(=O)(=O)c1ccc(F)cc1 (stereo not given)	nt	nt	-20	-7	-18*	nt
C[C@@H]1CN([C@@H](C)CO)C(=O)c2cc(NC(=O)CCC(F)(F)F)ccc2O[C@@H](C)CCCCO[C@H]1CN(C)Cc1ccc2c(c1)OCO2	1[16.7 µM]	-1	2	11[16.7 µM]	0	2
C[C@H](CO)N1C[C@H](C)[C@@H](CN(C)C(=O)Nc2ccc(C(F)(F)F)cc2)OCCCC[C@H](C)Oc2ccc(NS(=O)(=O)c3ccc(F)cc3)cc2C1=O	-2[16.7 µM]	1	13	70*[16.7 µM]	1	-1
CN(C)CCCN(C(=O)c1ccc(C(=O)c2ccccc2)cc1)c1nc2c(F)cccc2s1	-6	0	-26	-9	-37	12
CC1CC(CC(=O)Nc2nc(-c3ccccc3)cs2)C(=O)O1 (stereo not given)	6	-3	-21	-5	-24*	0
CCOc1cccc2sc(N(CCN(CC)CC)C(=O)c3ccc(S(=O)(=O)N4CCCCC4)cc3)nc12	nt	1	4	1	-4	nt
SMILES	miR-122 sensor	CFTR F508del cor	INS-1E GSIS act	HIV Env fusion	rRNA inh HTS	Cneo AK release
N#C/C(=C(\O)Cc1ccccc1)c1nc2ccccc2[nH]1	11	nt	nt	nt	nt	1
S=C(NN=C1CCCCC1=NNC(=S)N1CCOCC1)N1CCOCC1	nt	-4	8	67*	nt	nt
COc1ccc(C(=O)NNC(=O)c2ccccn2)cc1	nt	-5	13	62*	7	nt
O=S(=O)(N[C@@H]1CC[C@@H](CCn2cc(-c3cccc(F)c3)nn2)O[C@H]1CO)c1ccc(F)cc1	nt	2	-18	11[16.7 µM]	-6	-3
Cc1ccc2[nH]c(=O)c(C3C(C#N)=C(N)Oc4c3ccc3cccnc43)cc2c1 (stereo not given)	3	nt	nt	47	nt	-1
Cc1ccc(S(=O)(=O)C2CS(=O)(=O)CC2O)cc1 (stereo not given)	-1	nt	nt	nt	nt	1
Nc1cc2sc(-c3ccc(C(=O)O)cc3)nc2cc1Cl	-6	-1	8	-26	-33*	1
Cn1c(=O)c2c(nc3n2CCCN3CCc2ccccc2)n(C)c1=O	nt	1	48*	17	-1	6
Cc1ccc(S(=O)(=O)N2CCCOC2CNC(=O)C(=O)NCCC2=CCCCC2)cc1 (stereo not given)	nt	nt	-29	60*	nt	nt
COCC(=O)N1C[C@H](C)[C@@H](OC)CN(C)C(=O)c2ccc(NS(C)(=O)=O)cc2OC[C@@H]1C	nt	-1	8	10[16.7 µM]	0	98*
O=C(NC(=S)NCc1ccc2c(c1)OCO2)c1ccccc1	111*	1	-5	nt	-17	44
CO[C@@H]1CN(C)C(=O)c2ccc(NC(C)=O)cc2OC[C@@H](C)N(CC2CCCCC2)C[C@H]1C	nt	nt	-8	nt	-1	nt
O=S(=O)(c1cccs1)N1CN(C2CCCCC2)c2nc3ccccc3nc21	-13	3	80*	-93	-13	-3
COc1ccc2c(c1)C(=NNC(=O)c1ccccn1)c1cc(OC)ccc1-2	nt	nt	146*	-51	nt	nt
CC=Cc1ccc2n(c1=O)C[C@H]1[C@H](CO)[C@@H](C(=O)NC3CCC3)[C@@H]2N1Cc1ccccc1 (mixture of isomers)	-3[16.7 µM]	-2	-7	nt	3	0
Cc1ccc(S(=O)(=O)N2CCCOC2CNC(=O)C(=O)NCCN2CCOCC2)cc1 (stereo not given)	0	2	nt	6	nt	2
Cc1ccc(S(=O)(=O)N(C)C[C@@H]2Oc3cc(C#CC4CCCC4)ccc3S(=O)(=O)N([C@H](C)CO)C[C@H]2C)cc1	5[16.7 µM]	1	-6	58*[16.7 µM]	7	-5
C=CCc1cccc(/C=N/NC(=O)C(C)Nc2ccc(C)cc2)c1O (stereo not given)	-7	nt	-12	0	-32*	0
C[C@@H]1CN([C@@H](C)CO)C(=O)c2cccc(NC(=O)c3ccncc3)c2O[C@@H]1CN(C)Cc1ccc(C(=O)Nc2ccccc2N)cc1	47[16.7 µM]	1	4	-50[16.7 µM]	4	0
CO[C@@H]1CN(C)C(=O)c2ccc(NC(=O)c3cc(C)on3)cc2OC[C@@H](C)N(C(=O)C2CC2)C[C@@H]1C	nt	2	-15	-2[16.7 µM]	-1	nt
Cc1cccc(C)c1Nc1nnc(SC/C(O)=C(\C#N)c2nc3ccccc3[nH]2)s1	13	1	-8	nt	-34*	5

Screens (PubChem BioAssay)
